Results taken from EPA's CvTdb concentration-time database.

What was measured:
Rat [1] = assay: concentration in plasma after dosing; conditions: dosed: 2-Hydroxy-4-methoxybenzophenone, 500 mg/kg, oral, Female, F344
Mouse [2] = assay: concentration in plasma after dosing; conditions: 2 h; dosed: 2-Hydroxy-4-methoxybenzophenone; 500 mg/kg; oral; Female; B6C3F1
Mouse [3] = assay: concentration in plasma after dosing; conditions: dosed: 2-Hydroxy-4-methoxybenzophenone, 100 mg/kg, oral, Female, B6C3F1
Mouse [4] = assay: concentration in plasma after dosing; conditions: 2 h; dosed: 2-Hydroxy-4-methoxybenzophenone; 250 mg/kg; oral; Male; B6C3F1
Rat [5] = assay: concentration in plasma after dosing; conditions: dosed: 2-Hydroxy-4-methoxybenzophenone, 500 mg/kg, oral, Female, F344; remark: listed apart in the source
Mouse [6] = assay: concentration in plasma after dosing; conditions: 0.25 h; dosed: 2-Hydroxy-4-methoxybenzophenone; 50 mg/kg; iv; Male; B6C3F1
Mouse [7] = assay: concentration in plasma after dosing; conditions: 10 min; dosed: 2-Hydroxy-4-methoxybenzophenone; 250 mg/kg; oral; Female; B6C3F1
Mouse [8] = assay: concentration in plasma after dosing; conditions: 10 min; dosed: 2-Hydroxy-4-methoxybenzophenone; 500 mg/kg; oral; Male; B6C3F1
Mouse [9] = assay: concentration in plasma after dosing; conditions: 10 min; dosed: 2-Hydroxy-4-methoxybenzophenone; 50 mg/kg; iv; Female; B6C3F1
Mouse [10] = assay: concentration in plasma after dosing; conditions: 0.25 h; dosed: 2-Hydroxy-4-methoxybenzophenone; 500 mg/kg; oral; Female; B6C3F1
Rat [11] = assay: concentration in plasma after dosing; conditions: 3 h; dosed: alpha-Thujone; 25 mg/kg; oral; Male; Harlan Sprague Dawley
Rat [12] = assay: concentration in plasma after dosing; conditions: 3 h; dosed: alpha-Thujone; 50 mg/kg; oral; Female; Harlan Sprague Dawley
Rat [13] = assay: concentration in brain after dosing; conditions: 2.5 h; dosed: 76231-76-0; 3.0 mg/kg; iv; Female; F344
Rat [14] = assay: concentration in brain after dosing; conditions: 6 h; dosed: alpha-Thujone; 25 mg/kg; oral; Male; Harlan Sprague Dawley
Rat [15] = assay: concentration in plasma after dosing; conditions: 1.5 h; dosed: alpha-Thujone; 25 mg/kg; oral; Male; Harlan Sprague Dawley
Rat [16] = assay: concentration in liver after dosing; conditions: 3 h; dosed: Perfluorohexane-1-sulphonic acid – potassium salt; 16 mg/kg; oral; Female; Harlan Sprague Dawley
Rat [17] = assay: concentration in brain after dosing; conditions: 3 h; dosed: Perfluorohexane-1-sulphonic acid – potassium salt; 16 mg/kg; oral; Female; Harlan Sprague Dawley
Rat [18] = assay: concentration in liver after dosing; conditions: 3 h; dosed: Perfluorohexane-1-sulphonic acid – potassium salt; 16 mg/kg; oral; Female; Harlan Sprague Dawley; remark: listed apart in the source
Rat [19] = assay: concentration in plasma after dosing; conditions: dosed: Pyridine, 5 mg/kg, iv, Male, F344
Rat [20] = assay: concentration in plasma after dosing; conditions: dosed: Pyridine, 5 mg/kg, oral, Male, F344
Rat [21] = assay: concentration in plasma after dosing; conditions: dosed: Pyridine, 25 mg/kg, oral, Male, F344
Rat [22] = assay: concentration in plasma after dosing; conditions: 1 h; dosed: Methyleugenol; 37 mg/kg; oral; Male; F344/N
Rat [23] = assay: concentration in plasma after dosing; conditions: dosed: Methyleugenol, 37 mg/kg, oral, Male, F344/N
Rat [24] = assay: concentration in plasma after dosing; conditions: dosed: Methyleugenol, 37 mg/kg, iv, Male, F344
Rat [25] = assay: concentration in plasma after dosing; conditions: dosed: Methyleugenol, 37 mg/kg, oral, Male, F344/N; remark: listed apart in the source
Rat [26] = assay: concentration in plasma after dosing; conditions: dosed: 2,4-Dichlorophenoxyacetic acid, 7.0 mg/kg, oral, Male, Sprague-Dawley
Hamster [27] = assay: concentration in plasma after dosing; conditions: dosed: 2,4-Dichlorophenoxyacetic acid, 40 mg/kg, oral, Male, Syrian Golden
In short: (§1)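 A PubMed search, classifier screening and manual review identified published in vivo toxicokinetic studies, which together with two structured collections supplied concentration-versus-time and amount-versus-time points. Points were mostly digitised from plot screenshots with WebPlotDigitizer, otherwise copied from tables. Dose, route, subject details and medium were hand-curated from each paper, and sampling and analytical methods are those of the sources, often unreported.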

Mouse [28] = assay: concentration in plasma after dosing; conditions: 2.5 min; dosed: 2,4-Dichlorophenoxyacetic acid; 1.0 mg/kg; oral; Male; B6C3F1
Hamster [29] = assay: concentration in plasma after dosing; conditions: dosed: 2,4-Dichlorophenoxyacetic acid, 8.0 mg/kg, iv, Male, Syrian Golden
In short: as §1

Rat [30] = assay: concentration in plasma after dosing; conditions: 12 h; dosed: Primidone; 80 mg/kg; oral; Female; Harlan Sprague-Dawley
Rat [31] = assay: concentration in plasma after dosing; conditions: 9 h; dosed: Primidone; 130 mg/kg; oral; Male; F344
Rat [32] = assay: concentration in plasma after dosing; conditions: 9 h; dosed: Primidone; 80 mg/kg; oral; Male; F344

O=C(c1ccccc1)c1ccc(O)cc1O [2,4-Dihydroxybenzophenone]
Conditions	concentration in plasma [ng/mL]
Mouse [3], 0.25 h	276
Mouse [3], 2 h	92.3
Mouse [3], 2.5 min	63.7
Mouse [3], 10 min	130
Rat [1], 0.5 h	675
Rat [1], 12 h	221
Rat [5], 10 h	206
Rat [5], 10 min	116

Conditions	concentration in plasma [ng/mL]
Mouse [2]	104
Mouse [4]	338
Mouse [6]	1970
Mouse [7]	2990
Mouse [8]	856
Mouse [9]	2270
Mouse [10]	5480

CC(C)[C@]12CC(=O)[C@H](C)[C@H]1C2 [alpha-Thujone]
Conditions	concentration in brain [ng/g]	concentration in plasma [ng/mL]
Rat [11]	–	113
Rat [12]	–	244
Rat [13]	19.8	–
Rat [14]	435	–
Rat [15]	–	233

O=S(=O)([O-])C(F)(F)C(F)(F)C(F)(F)C(F)(F)C(F)(F)C(F)(F)F.[K+] [Perfluorohexane-1-sulphonic acid – potassium salt]
Conditions	concentration in brain [ng/g]	concentration in liver [ng/g]
Rat [16]	–	54100
Rat [17]	1560	–
Rat [18]	–	57400

c1ccncc1 [Pyridine]
concentration in plasma [ng/mL]
Conditions	0.5 h	1 h	6 h	8 h
Rat [19]	2590	–	–	881
Rat [20]	–	3160	–	1170
Rat [21]	18700	–	16200	–

C=CCc1ccc(OC)c(OC)c1 [Methyleugenol]
Conditions	concentration in plasma [ng/mL]
Rat [22]	63.4

Conditions	concentration in plasma [ng/mL]
Rat [23], 2 min	8.3
Rat [23], 4 h	11.2
Rat [24], 3 h	263
Rat [24], 5 min	29200
Rat [25], 1.5 h	23.6
Rat [25], 6 h	8

O=C(O)COc1ccc(Cl)cc1Cl [2,4-Dichlorophenoxyacetic acid]
Conditions	concentration in plasma [ng/mL]
Hamster [27], 0.25 h	57000
Hamster [27], 0.5 h	88000
Hamster [27], 1 h	40700
Hamster [27], 1.5 h	16600
Hamster [27], 2 h	12000
Hamster [27], 4 h	3730
Hamster [27], 5 min	26600
Hamster [27], 6 h	1400
Hamster [27], 10 h	34300
Hamster [29], 5 min	55300
Hamster [29], 40 min	3090
Rat [26], 0.25 h	9530
Rat [26], 0.5 h	10100
Rat [26], 2 h	13900
Rat [26], 2.5 min	4360
Rat [26], 3 h	2020
Rat [26], 4 h	2030
Rat [26], 5 h	3730
Rat [26], 6 h	776
Rat [26], 10 min	8480

Conditions	concentration in plasma [ng/mL]
Mouse [28]	1730

CCC1(c2ccccc2)C(=O)NCNC1=O [Primidone]
Conditions	concentration in plasma [ng/mL]
Rat [30]	1400
Rat [31]	10400
Rat [32]	3000
